The record followed here is ChEMBL document CHEMBL2407081, “Discovery of potent, isoform-selective inhibitors of histone deacetylase containing chiral heterocyclic capping groups and a N-(2-aminophenyl)benzamide binding unit” (J Med Chem, 2013).

For one assay, the target named is Histone deacetylase 1 (Homo sapiens, UniProt Q13547). In words: Inhibition of recombinant C-terminal FLAG-tagged HDAC1 (unknown origin) expressed in Escherichia coli BL21 using MAL as substrate incubated for 1 hr prior to substrate addition measured after 60 mins by fluorescence plate reader analysis.
A further assay concerns the target T1, Histone deacetylase 8 (Homo sapiens, UniProt Q9BY41).
T1 sequence (Q9BY41 whole entry): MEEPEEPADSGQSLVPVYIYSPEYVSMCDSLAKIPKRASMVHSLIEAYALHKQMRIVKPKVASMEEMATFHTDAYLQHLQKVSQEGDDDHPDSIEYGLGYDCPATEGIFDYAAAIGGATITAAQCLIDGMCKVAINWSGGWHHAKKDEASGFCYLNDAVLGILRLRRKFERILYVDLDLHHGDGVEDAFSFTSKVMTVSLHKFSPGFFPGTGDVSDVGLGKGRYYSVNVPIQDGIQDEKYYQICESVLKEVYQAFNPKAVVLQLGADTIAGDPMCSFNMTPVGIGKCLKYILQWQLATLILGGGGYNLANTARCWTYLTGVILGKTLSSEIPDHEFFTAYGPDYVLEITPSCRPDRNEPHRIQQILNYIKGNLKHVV
Kind of assay: Inhibition of recombinant HDAC8 (unknown origin) expressed in Escherichia coli BL21 using MAL as substrate incubated for 15 mins prior to substrate addition measured after 60 mins by fluorescence plate reader analysis.

The target of assay [1] is Histone deacetylase 3/NCoR1 (Homo sapiens, UniProt O15379). In words: Inhibition of recombinant HDAC3-NCoR1 (unknown origin) using MAL as substrate incubated for 3 hrs prior to substrate addition measured after 60 mins by fluorescence plate reader analysis. The assay is classed as protein-complex assay.
The target in the next assay is Histone deacetylase 2 (Homo sapiens, UniProt Q92769). In words: Inhibition of recombinant His-tagged HDAC2 (1 to 488) (unknown origin) using MAL as substrate incubated for 3 hrs prior to substrate addition measured after 60 mins by fluorescence plate reader analysis.
The target in assay [2] is T2, Protein deacetylase HDAC6 (Homo sapiens, UniProt Q9UBN7).
T2 sequence (Q9UBN7 whole entry): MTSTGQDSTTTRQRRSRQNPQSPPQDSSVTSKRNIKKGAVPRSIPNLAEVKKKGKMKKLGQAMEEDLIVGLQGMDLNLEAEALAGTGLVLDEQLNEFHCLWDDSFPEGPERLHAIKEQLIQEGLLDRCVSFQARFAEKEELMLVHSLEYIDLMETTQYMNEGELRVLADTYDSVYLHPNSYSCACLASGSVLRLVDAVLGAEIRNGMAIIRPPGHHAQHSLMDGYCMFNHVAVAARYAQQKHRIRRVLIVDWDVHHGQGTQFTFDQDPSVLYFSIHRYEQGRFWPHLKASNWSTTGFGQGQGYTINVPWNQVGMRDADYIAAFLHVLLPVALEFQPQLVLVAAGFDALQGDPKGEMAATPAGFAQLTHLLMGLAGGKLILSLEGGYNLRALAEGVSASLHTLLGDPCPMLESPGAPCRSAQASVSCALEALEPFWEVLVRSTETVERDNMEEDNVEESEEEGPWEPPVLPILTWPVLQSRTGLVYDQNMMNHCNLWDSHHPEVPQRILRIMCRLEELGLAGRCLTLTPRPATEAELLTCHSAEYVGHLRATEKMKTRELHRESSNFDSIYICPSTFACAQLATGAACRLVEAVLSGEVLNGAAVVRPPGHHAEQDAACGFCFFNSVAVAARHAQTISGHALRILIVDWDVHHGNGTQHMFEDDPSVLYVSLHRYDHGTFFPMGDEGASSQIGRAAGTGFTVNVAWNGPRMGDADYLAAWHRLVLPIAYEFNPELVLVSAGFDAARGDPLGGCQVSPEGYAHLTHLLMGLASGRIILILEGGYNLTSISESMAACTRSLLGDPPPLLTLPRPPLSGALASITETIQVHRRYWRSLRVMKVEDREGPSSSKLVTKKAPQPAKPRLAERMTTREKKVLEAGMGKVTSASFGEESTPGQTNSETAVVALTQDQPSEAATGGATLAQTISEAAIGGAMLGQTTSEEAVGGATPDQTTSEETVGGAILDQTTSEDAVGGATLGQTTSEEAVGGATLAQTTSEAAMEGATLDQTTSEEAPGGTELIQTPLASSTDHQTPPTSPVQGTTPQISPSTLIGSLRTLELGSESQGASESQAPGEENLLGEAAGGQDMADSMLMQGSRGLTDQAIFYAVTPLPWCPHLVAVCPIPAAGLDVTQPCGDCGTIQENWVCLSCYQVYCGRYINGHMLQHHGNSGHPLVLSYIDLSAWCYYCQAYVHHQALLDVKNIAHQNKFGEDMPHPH
In words: Inhibition of recombinant His-tagged HDAC6 (unknown origin) using Fluor-de-Lys SIRT1 as substrate incubated for 3 hrs prior to substrate addition measured after 60 mins by fluorescence plate reader analysis.

For assay [3], the system named is Jurkat. In words: Induction of apoptosis in human Jurkat cells assessed as PARP cleavage at 1 to 10 uM after 24 hrs by Western blot analysis. Format: functional, cell-based.
Assay [4] relates to HeLa. In words: Induction of apoptosis in human HeLa cells assessed as PARP cleavage at 1 to 10 uM after 24 hrs by Western blot analysis. Format: functional, cell-based.
The subject of assay [5] is HeLa. Kind of assay: Cell cycle arrest in human HeLa cells assessed as accumulation at G2/M phase at 10 uM after 24 hrs by FITC/propidium iodide staining-based FACS flow cytometric analysis. The assay is classed as functional. The essentials: (§1)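 HeLa and Jurkat human cells were cultured for 24 h with compound at two concentrations. The control was an equal volume of the DMSO diluent. Cellular DNA and protein content were then measured by flow cytometry, and the percentage of cells in sub-G1, G0/G1, S and G2/M was read out.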

For assay [6], the system named is Jurkat. Kind of assay: Cell cycle arrest in human Jurkat cells assessed as accumulation at G2/M phase at 1 uM after 24 hrs by FITC/propidium iodide staining-based FACS flow cytometric analysis (reference value: 14.4%). The assay is classed as functional. The gist of the method:
as §1

The subject of assay [7] is Jurkat. In words: Cell cycle arrest in human Jurkat cells assessed as accumulation at S phase at 1 uM after 24 hrs by FITC/propidium iodide staining-based FACS flow cytometric analysis (reference value: 22.3%). Format: functional. The essentials: as §1
The test system of assay [8] is Jurkat. In words: Cell cycle arrest in human Jurkat cells assessed as accumulation at G0/G1 phase at 1 uM after 24 hrs by FITC/propidium iodide staining-based FACS flow cytometric analysis (reference value: 55.5%). Format: functional. The gist of the method: as §1
For assay [9], the system named is Jurkat. In words: Cell cycle arrest in human Jurkat cells assessed as accumulation at sub-G1 phase at 1 uM after 24 hrs by FITC/propidium iodide staining-based FACS flow cytometric analysis (reference value: 6.8%). Format: functional. The essentials: as §1
The subject of assay [10] is Jurkat. Kind of assay: Cell cycle arrest in human Jurkat cells assessed as accumulation at G2/M phase at 10 uM after 24 hrs by FITC/propidium iodide staining-based FACS flow cytometric analysis (reference value: 13.2%). The assay is classed as functional. The essentials: as §1
In assay [11] the test system is Jurkat. In words: Cell cycle arrest in human Jurkat cells assessed as accumulation at S phase at 10 uM after 24 hrs by FITC/propidium iodide staining-based FACS flow cytometric analysis (reference value: 15.3%). The assay is classed as functional. The gist of the method: as §1
Assay [12] relates to Jurkat. Kind of assay: Cell cycle arrest in human Jurkat cells assessed as accumulation at G0/G1 phase at 10 uM after 24 hrs by FITC/propidium iodide staining-based FACS flow cytometric analysis (reference value: 69.5%). Format: functional. The essentials: as §1
For assay [13], the system named is Jurkat. In words: Cell cycle arrest in human Jurkat cells assessed as accumulation at sub-G1 phase at 10 uM after 24 hrs by FITC/propidium iodide staining-based FACS flow cytometric analysis (reference value: 2%). The assay is classed as functional. The gist of the method:
as §1

The test system of another assay is MCF7. Kind of assay: Cytotoxicity against human MCF7 cells assessed as growth inhibition by measuring cellular ATP level after 72 hrs by cell-titer glo assay. Format: functional, cell-based. To be noted: MCF7, 72 h.
For a further assay, the system named is DU-145. In words: Cytotoxicity against human DU145 cells assessed as growth inhibition by measuring cellular ATP level after 72 hrs by cell-titer glo assay. Format: functional, cell-based. Conditions: DU-145, 72 h.
The next assay has as its system HCT-116. Kind of assay: Cytotoxicity against human HCT116 cells assessed as growth inhibition by measuring cellular ATP level after 72 hrs by cell-titer glo assay. The assay is classed as functional, cell-based. Conditions: HCT-116, 72 h.
The next assay has as its system A549. In words: Cytotoxicity against human A549 cells assessed as growth inhibition by measuring cellular ATP level after 72 hrs by cell-titer glo assay. The assay is classed as functional, cell-based. Conditions: A549, 72 h.
For assay [14], the target named is Histone deacetylase 3/NCoR1 (Homo sapiens) (UniProt O15379+O75376). Kind of assay: Competitive inhibition of recombinant HDAC3-NCoR1 (unknown origin) assessed as fast tight binding at 0.016 to 1 uM. The assay is classed as protein-complex assay.

Structures are written as SMILES. Activity calls are given as the source filed them. The rule behind the calls is not given here.

Chain of Histone deacetylase 3/NCoR1 (O15379 whole entry): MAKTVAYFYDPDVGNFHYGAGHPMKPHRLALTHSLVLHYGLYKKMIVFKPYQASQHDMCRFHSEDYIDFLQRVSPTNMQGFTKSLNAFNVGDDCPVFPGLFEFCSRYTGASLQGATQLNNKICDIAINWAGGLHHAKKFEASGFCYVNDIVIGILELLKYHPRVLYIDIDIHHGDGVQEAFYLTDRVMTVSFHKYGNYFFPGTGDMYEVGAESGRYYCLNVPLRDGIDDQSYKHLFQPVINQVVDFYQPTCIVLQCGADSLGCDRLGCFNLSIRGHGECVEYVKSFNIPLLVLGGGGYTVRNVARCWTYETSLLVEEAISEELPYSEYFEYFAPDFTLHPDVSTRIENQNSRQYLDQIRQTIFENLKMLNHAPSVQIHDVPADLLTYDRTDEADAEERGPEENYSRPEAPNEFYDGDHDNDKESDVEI
Chain of Histone deacetylase 3/NCoR1 (O75376 whole entry, further chain): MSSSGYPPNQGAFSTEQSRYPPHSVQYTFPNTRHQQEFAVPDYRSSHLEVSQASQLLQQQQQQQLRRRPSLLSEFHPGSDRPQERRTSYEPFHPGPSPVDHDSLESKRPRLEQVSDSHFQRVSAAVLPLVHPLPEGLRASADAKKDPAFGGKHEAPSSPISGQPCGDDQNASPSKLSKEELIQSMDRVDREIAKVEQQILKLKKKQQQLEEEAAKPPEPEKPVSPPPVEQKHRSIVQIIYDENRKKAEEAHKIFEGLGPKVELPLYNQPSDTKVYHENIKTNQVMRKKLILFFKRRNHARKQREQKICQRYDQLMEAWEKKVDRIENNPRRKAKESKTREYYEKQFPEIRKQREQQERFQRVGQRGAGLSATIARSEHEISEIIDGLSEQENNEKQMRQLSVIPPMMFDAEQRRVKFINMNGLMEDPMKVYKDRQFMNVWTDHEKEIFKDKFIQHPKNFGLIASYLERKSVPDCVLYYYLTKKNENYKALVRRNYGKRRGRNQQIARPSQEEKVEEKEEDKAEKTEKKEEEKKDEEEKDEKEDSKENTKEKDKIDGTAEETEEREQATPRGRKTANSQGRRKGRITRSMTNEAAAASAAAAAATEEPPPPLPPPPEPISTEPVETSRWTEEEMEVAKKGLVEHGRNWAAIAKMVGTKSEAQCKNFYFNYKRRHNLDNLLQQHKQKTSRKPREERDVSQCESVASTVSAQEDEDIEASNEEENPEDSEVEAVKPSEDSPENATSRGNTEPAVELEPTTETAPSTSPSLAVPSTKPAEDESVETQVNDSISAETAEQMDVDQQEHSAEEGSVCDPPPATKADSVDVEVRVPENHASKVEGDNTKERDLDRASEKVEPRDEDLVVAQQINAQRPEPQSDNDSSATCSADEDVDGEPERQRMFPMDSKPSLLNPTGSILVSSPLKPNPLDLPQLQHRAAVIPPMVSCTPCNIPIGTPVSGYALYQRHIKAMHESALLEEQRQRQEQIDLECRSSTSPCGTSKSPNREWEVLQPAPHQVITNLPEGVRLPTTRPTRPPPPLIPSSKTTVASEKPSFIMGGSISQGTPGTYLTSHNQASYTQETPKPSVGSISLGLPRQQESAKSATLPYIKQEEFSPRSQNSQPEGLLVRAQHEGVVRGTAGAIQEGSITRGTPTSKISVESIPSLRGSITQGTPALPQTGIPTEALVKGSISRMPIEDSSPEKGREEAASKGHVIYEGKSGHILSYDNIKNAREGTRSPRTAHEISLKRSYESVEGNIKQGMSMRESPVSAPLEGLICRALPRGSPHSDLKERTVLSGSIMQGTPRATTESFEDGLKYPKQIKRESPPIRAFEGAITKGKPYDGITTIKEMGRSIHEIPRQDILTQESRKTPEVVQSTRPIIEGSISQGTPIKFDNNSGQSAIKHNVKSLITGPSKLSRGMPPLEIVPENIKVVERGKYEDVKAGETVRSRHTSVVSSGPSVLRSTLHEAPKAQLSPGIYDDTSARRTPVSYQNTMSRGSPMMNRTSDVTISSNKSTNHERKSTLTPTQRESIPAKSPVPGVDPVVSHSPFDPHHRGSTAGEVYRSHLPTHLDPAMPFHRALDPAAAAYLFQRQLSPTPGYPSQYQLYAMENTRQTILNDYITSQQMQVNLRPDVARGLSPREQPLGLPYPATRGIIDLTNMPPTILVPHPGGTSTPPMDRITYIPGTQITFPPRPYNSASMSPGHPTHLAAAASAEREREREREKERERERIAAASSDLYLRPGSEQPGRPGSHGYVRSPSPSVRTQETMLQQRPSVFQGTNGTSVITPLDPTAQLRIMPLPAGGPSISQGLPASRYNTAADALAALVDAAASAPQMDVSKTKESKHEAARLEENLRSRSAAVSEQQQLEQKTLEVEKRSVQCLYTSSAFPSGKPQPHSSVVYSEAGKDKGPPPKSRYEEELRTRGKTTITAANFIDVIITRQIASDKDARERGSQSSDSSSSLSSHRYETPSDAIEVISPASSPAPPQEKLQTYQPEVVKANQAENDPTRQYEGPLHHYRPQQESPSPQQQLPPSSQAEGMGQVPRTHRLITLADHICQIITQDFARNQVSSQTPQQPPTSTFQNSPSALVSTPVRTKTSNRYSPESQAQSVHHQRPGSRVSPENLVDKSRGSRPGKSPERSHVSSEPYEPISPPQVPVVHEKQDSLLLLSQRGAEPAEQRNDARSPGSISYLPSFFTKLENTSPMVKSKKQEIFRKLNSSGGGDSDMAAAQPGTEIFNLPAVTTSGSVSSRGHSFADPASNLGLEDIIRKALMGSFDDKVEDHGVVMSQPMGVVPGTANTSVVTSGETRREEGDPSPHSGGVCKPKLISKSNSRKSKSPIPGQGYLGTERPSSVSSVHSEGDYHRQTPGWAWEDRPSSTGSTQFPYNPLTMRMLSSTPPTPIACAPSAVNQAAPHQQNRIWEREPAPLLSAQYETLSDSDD
Chain of Histone deacetylase 2 (Q92769 whole entry): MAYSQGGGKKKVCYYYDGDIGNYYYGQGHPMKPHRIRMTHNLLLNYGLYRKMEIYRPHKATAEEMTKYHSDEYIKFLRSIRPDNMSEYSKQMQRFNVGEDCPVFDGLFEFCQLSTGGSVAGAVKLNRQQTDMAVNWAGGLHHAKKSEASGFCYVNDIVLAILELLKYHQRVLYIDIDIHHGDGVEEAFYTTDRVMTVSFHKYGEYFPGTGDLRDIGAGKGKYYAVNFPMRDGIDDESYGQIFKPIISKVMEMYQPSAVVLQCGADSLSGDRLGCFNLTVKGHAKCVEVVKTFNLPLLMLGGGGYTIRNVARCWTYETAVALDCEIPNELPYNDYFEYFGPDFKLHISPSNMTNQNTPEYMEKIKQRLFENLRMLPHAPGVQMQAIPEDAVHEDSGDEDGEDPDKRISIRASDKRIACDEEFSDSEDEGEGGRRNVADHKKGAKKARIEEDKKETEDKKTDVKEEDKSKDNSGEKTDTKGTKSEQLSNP
Chain of Histone deacetylase 1 (Q13547 whole entry): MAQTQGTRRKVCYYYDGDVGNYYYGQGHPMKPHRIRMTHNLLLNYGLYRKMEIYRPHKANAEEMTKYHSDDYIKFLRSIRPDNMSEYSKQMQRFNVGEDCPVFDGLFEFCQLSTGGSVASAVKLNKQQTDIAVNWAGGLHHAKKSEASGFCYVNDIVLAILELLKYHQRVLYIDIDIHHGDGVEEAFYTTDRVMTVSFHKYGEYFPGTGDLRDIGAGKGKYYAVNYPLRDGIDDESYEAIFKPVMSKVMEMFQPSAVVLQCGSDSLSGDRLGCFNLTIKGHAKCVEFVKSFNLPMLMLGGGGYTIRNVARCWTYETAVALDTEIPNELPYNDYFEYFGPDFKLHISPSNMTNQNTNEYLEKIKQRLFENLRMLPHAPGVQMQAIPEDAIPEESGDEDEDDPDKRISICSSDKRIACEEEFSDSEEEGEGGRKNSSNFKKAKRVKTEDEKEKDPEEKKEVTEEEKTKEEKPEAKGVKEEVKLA

For `Nc1ccccc1NC(=O)c1ccc(CNC2=NC(=O)C(c3ccccc3)N2)cc1` (racemic), the IC50 at Histone deacetylase 1 was 350 nM; at Histone deacetylase 8, 8000 nM; in [1], 14 nM; on Histone deacetylase 2, 56 nM; in assay [2] it was above 20000 nM; in the assay with MCF7 it was 30100 nM. The half-inhibitory concentration (IC50) is above 50000 nM in the assay on DU-145, 18200 nM with HCT-116 and above 50000 nM in the assay on A549. Further, the result in the assay with Jurkat [3] and in the assay with HeLa [5] was Active. For the same molecule, the result with HeLa [4] was inactive. Also, the Activity with Jurkat [6] is 15.1%; in the assay with Jurkat [7] it was 22.3%; in the assay on Jurkat [8] it was 55.2%; in the assay on Jurkat [9] it was 7.4%; in the assay with Jurkat [10], 10.7%; with Jurkat [11], 20.7%. Further, the Activity in the assay with Jurkat [12] was found to be 65.5%; with Jurkat [13], 3.1%.

On to `O=C(NO)c1ccc(CNc2nccc(-c3cccnc3)n2)cc1`, for which the inhibition result in assay [14] was “Active”. Also, the half-inhibitory concentration (IC50) was 410 nM at Histone deacetylase 8, 31 nM in assay [1], 219 nM at Histone deacetylase 2 and 42 nM in assay [2].
